Measurements pooled from the literature.
Each line is one published result; the experiments were not run side by side.
Read-out: binding
USP7: Ubiquitin carboxyl-terminal hydrolase 7 (USP7, Homo sapiens, UniProt Q93009)
Tumor necrosis factor receptor superfamily member 9: Tumor necrosis factor receptor superfamily member 9 (Homo sapiens, UniProt Q07011)
MET: Hepatocyte growth factor receptor (MET, Homo sapiens, UniProt P08581)

Compound	target	technique	pH	setting	Kd [nM]
CCCN1CCc2cc(OC)cc3c2[C@H]1Cc1ccc(O)c(O)c1-3	D(2) dopamine receptor (Drd2, Rattus norvegicus, UniProt P61169)	radioligand		cell membranes	2.21
CC[C@H](C)[C@H](NC(=O)[C@H](CCC(=O)O)NC(=O)[C@H](CCC(=O)O)NC(=O)[C@H](CCC(N)=O)NC(=O)[C@@H](NC(=O)[C@@H](N)CC(=O)O)[C@@H](C)CC)C(=O)N[C@@H](CC(C)C)C(=O)N[C@@H](CO)C(=O)NCC(=O)N[C@@H](CCCCN)C(=O)N[C@@H](CO)C(=O)O	USP7	ITC	pH 8		424000
CCCC[C@@H]1NC(=O)[C@H](Cc2ccc(O)cc2)NC(=O)[C@@H]2CCCN2C(=O)[C@H](CC(=O)O)NC(=O)[C@H](C)NC(=O)[C@H](Cc2ccccc2)NC(=O)[C@@H]2CSCCC(=O)N3CN(CN(C3)C(=O)CCSC[C@@H](C(=O)N[C@@H](C)C(N)=O)NC1=O)C(=O)CCSC[C@H](NC(C)=O)C(=O)N[C@@H](CC(C)(C)C)C(=O)N1CCC[C@H]1C(=O)N[C@@H](CCC(=O)O)C(=O)N[C@H](CCCCNC(=O)CCc1cn(CCOCCOCCOCCOCCOCCC(=O)NCCCC[C@H]3NC(=O)[C@H](Cc4cccc5ccccc45)NC(=O)[C@@H]4CCCN4C(=O)[C@@H](NC(C)=O)CSCCC(=O)N4CN5CN(C4)C(=O)CCSC[C@H](NC3=O)C(=O)N[C@@H](CCSC)C(=O)N[C@@H](CCCCNC(=N)N)C(=O)N[C@@H](CC(=O)O)C(=O)N[C@@H](Cc3c[nH]c4ccccc34)C(=O)N[C@@H](CO)C(=O)N[C@@H]([C@@H](C)O)C(=O)N3CCC[C@H]3C(=O)N3C[C@H](O)C[C@H]3C(=O)N[C@@H](Cc3c[nH]c4ccccc34)C(=O)N[C@H](C(N)=O)CSCCC5=O)nn1)C(=O)N1CCC[C@H]1C(=O)N[C@@H](Cc1ccc(O)cc1)C(=O)N2	Tumor necrosis factor receptor superfamily member 9	SPR			4.3
CC(c1ccccc1)n1cc(-c2cc(F)cc3c(C#N)n[nH]c23)c(=O)[nH]c1=O (stereo not shown)	MET				79.4
CCCC[C@@H]1NC(=O)[C@H](Cc2ccc(O)cc2)NC(=O)[C@@H]2CCCN2C(=O)[C@H](CC(=O)O)NC(=O)[C@H](C)NC(=O)[C@H](Cc2ccccc2)NC(=O)[C@@H]2CSCCC(=O)N3CN(CN(C3)C(=O)CCSC[C@@H](C(=O)N[C@@H](C)C(N)=O)NC1=O)C(=O)CCSC[C@H](NC(=O)[C@H](C)NC(C)=O)C(=O)N[C@@H]([C@@H](C)CC)C(=O)N[C@@H](CCC(=O)O)C(=O)N[C@@H](CCC(=O)O)C(=O)N[C@H](CCCCNC(=O)CCc1cn(CCOCCOCCOCCOCCOCCC(=O)N[C@H]3CSCCC(=O)N4CN5CN(C4)C(=O)CCSC[C@H](NC(=O)[C@@H](CC(=O)O)NC(=O)[C@H](Cc4cccc6ccccc46)NC(=O)[C@@H]4CCCN4C3=O)C(=O)N[C@@H](CCSC)C(=O)N[C@@H](CCCCNC(=N)N)C(=O)N[C@@H](CC(=O)O)C(=O)N[C@@H](Cc3c[nH]c4ccccc34)C(=O)N[C@@H](CO)C(=O)N[C@@H]([C@@H](C)O)C(=O)N3CCC[C@H]3C(=O)N3C[C@H](O)C[C@H]3C(=O)N[C@@H](Cc3c[nH]c4ccccc34)C(=O)N[C@H](C(N)=O)CSCCC5=O)nn1)C(=O)N[C@@H](CCC(N)=O)C(=O)N[C@@H](Cc1ccc(O)cc1)C(=O)N2	Tumor necrosis factor receptor superfamily member 9	SPR			43
Cc1n[nH]c2c(-c3cn(C(C)c4ccccc4)c(=O)[nH]c3=O)cccc12 (stereo not shown)	MET				200
CCCCC/C=C\C/C=C\C/C=C\C/C=C\CCCC(=O)O	Nuclear receptor subfamily 4 group A member 2 (Homo sapiens, UniProt P43354)	fluorescence			58000
CC(c1ccccc1)n1cc(-c2c(F)ccc3cn[nH]c23)c(=O)[nH]c1=O (stereo not shown)	MET				398
CCCC[C@@H]1NC(=O)[C@H](Cc2ccc(O)cc2)NC(=O)[C@@H]2CCCN2C(=O)[C@H](CC(=O)O)NC(=O)[C@H](C)NC(=O)[C@H](Cc2ccccc2)NC(=O)[C@@H]2CSCCC(=O)N3CN(CN(C3)C(=O)CCSC[C@@H](C(N)=O)NC1=O)C(=O)CCSCCC(=O)N[C@@H](CC(C)(C)C)C(=O)N1CCC[C@H]1C(=O)N[C@@H](CCC(=O)O)C(=O)N[C@H](CCCCNC(=O)CCc1cn(CCOCCOCCOCCOCCOCCC(=O)N[C@H]3CSCCC(=O)N4CN5CN(C4)C(=O)CCSC[C@H](NC(=O)[C@@H](CC(=O)O)NC(=O)[C@H](Cc4cccc6ccccc46)NC(=O)[C@@H]4CCCN4C3=O)C(=O)N[C@@H](CCSC)C(=O)N[C@@H](CCCCNC(=N)N)C(=O)N[C@@H](CC(=O)O)C(=O)N[C@@H](Cc3c[nH]c4ccccc34)C(=O)N[C@@H](CO)C(=O)N[C@@H]([C@@H](C)O)C(=O)N3CCC[C@H]3C(=O)N3C[C@H](O)C[C@H]3C(=O)N[C@@H](Cc3c[nH]c4ccccc34)C(=O)N[C@H](C(N)=O)CSCCC5=O)nn1)C(=O)N1CCC[C@H]1C(=O)N[C@@H](Cc1ccc(O)cc1)C(=O)N2	Tumor necrosis factor receptor superfamily member 9	SPR			12
CC[C@H](C)[C@H](NC(=O)[C@H](CC(C)C)NC(=O)CNC(=O)[C@@H](N)CCCCN)C(=O)N[C@@H](CC(=O)O)C(=O)N[C@@H](Cc1ccc(O)cc1)C(=O)N[C@@H](Cc1ccc(O)cc1)C(=O)N[C@@H](CC(C)C)C(=O)N[C@@H](CCSC)C(=O)N1CCC[C@H]1C(=O)N[C@@H](CO)C(=O)N[C@@H](CC(C)C)C(=O)N[C@@H](CO)C(=O)N[C@H](C(=O)N[C@H](C(=O)N[C@@H](CO)C(=O)N[C@@H](CCCNC(=N)N)C(=O)N[C@@H](CO)C(=O)NCC(=O)N[C@@H](CCCCN)C(=O)O)[C@@H](C)O)[C@@H](C)O	USP7	ITC	pH 8		25900
